Laboratory results from ChEMBL document CHEMBL4330119 (J Med Chem, 2019).
Activity calls are given as the source filed them.

Assays:
Mus musculus [1] = organism: Mus musculus; assay: Selectivity ratio of Ki for mouse KOR expressed in CHO cell membranes to Ki for mouse MOR expressed in CHO cell membranes; type: cell-based
Method in brief: (§1)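 Ratio of Ki values from competition binding: 30 μg CHO membranes in TME pH 7.4, filtration. IC50 converted to Ki by Cheng–Prusoff.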

[2] = molecular target: Delta-type opioid receptor (Mus musculus, UniProt P32300); assay: Displacement of [3H]-diprenorphine from mouse DOR expressed in CHO cell membranes by competitive radioligand binding assay
Method in brief: (§2)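 30 μg CHO membrane protein incubated with radioligand and varying competitor in TME buffer (50 mM Tris, 3 mM MgCl2, 0.2 mM EGTA, pH 7.4). Bound ligand separated by filtration. […] IC50 from Hill plots, converted to Ki by Cheng–Prusoff.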

Mus musculus [3] = assay: In vivo antagonist activity at MOR in Swiss Webster mouse assessed reduction in morphine-induced antinociceptive effect by measuring morphine MPE at 10 mg/kg, sc preincubated for 5 mins followed by morphine addition and measured after 20 min post morphine challenge by tail immersion test relative to control; type: functional
Method in brief: (§3)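 Male Swiss Webster mice, 5 per group. […] Baseline latency 2–4 s, 10 s cutoff. %MPE calculated per mouse. AD50 by least-squares linear regression, 95% CI by Bliss method.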

Mu-type opioid receptor [4] = molecular target: T1, Mu-type opioid receptor (Mus musculus, UniProt P42866); assay: Antagonist activity at mouse MOR expressed in CHO cell membranes assessed as inhibition of DAMGO-stimulated [35S]GTPgammaS binding after 90 mins; type: functional
[5] = molecular target: Kappa-type opioid receptor (Mus musculus, UniProt P33534); assay: Displacement of [3H]-diprenorphine from mouse KOR expressed in CHO cell membranes by competitive radioligand binding assay; method in brief: as §2
[6] = molecular target: Mu-type opioid receptor (Mus musculus) (UniProt P42866); assay: Antagonist activity at mouse MOR expressed in CHO cell membranes assessed as inhibition of DAMGO-stimulated [35S]GTPgammaS binding after 90 mins relative to DAMGO; type: functional
Mu-type opioid receptor [7] = molecular target: T1, Mu-type opioid receptor; assay: Displacement of [3H]-naloxone from mouse MOR expressed in CHO cell membranes by competitive radioligand binding assay; method in brief: as §2
Mus musculus [8] = organism: Mus musculus; assay: Selectivity ratio of Ki for mouse DOR expressed in CHO cell membranes to Ki for mouse MOR expressed in CHO cell membranes; type: cell-based; method in brief: as §1
Mus musculus [9] = assay: In vivo antagonist activity at MOR in sc dosed Swiss Webster mouse assessed reduction in morphine-induced antinociceptive effect by measuring morphine MPE preincubated for 5 mins followed by morphine addition and measured after 20 min post morphine challenge by tail immersion test; type: functional; method in brief: as §3
Mus musculus [10] = assay: Antinociceptive activity in Swiss Webster mouse at 10 mg/kg, sc measured after 20 min post dose by tail immersion test; type: functional, organism-based
Method in brief: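 Male Swiss Webster mice, 7–8 weeks, 5 per group. Compound given sc, tail immersed in 56 ± 0.1 °C water 20 min later. Only mice with baseline latency of 2–4 s were used. 10 s cutoff. %MPE = [(test – control)/(10 – control)] × 100.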

Mus musculus [11] = assay: Induction of withdrawal symptoms in morphine-pelleted Swiss Webster mouse model assessed as escape jumps at 5 mg/kg, sc measured after 72 hrs […] for 20 mins; type: organism-based; conditions: in vivo
Method in brief: (§4)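 Withdrawal precipitated 72 h after implantation by sc compound, after 30 min habituation to an open Plexiglas chamber. Wet dog shakes, escape jumps and paw tremors counted over 20 min, five mice per group. Naloxone 1 mg/kg sc as reference.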

Mus musculus [12] = assay: Induction of withdrawal symptoms in morphine-pelleted Swiss Webster mouse model assessed as escape jumps at 1 mg/kg, sc measured after 72 hrs […] for 20 mins; type: organism-based; conditions: in vivo; method in brief: as §4
Mus musculus [13] = assay: Induction of withdrawal symptoms in morphine-pelleted Swiss Webster mouse model assessed as dog shakes at 5 mg/kg, sc measured after 72 hrs […] for 20 mins; type: organism-based; conditions: in vivo; method in brief: as §4
Mus musculus [14] = assay: Induction of withdrawal symptoms in morphine-pelleted Swiss Webster mouse model assessed as dog shakes at 1 mg/kg, sc measured after 72 hrs […] for 20 mins; type: organism-based; conditions: in vivo; method in brief: as §4
Mus musculus [15] = assay: Induction of withdrawal symptoms in morphine-pelleted Swiss Webster mouse model assessed as paw tremors […] at 5 mg/kg, sc measured after 72 hrs […] for 20 mins; type: organism-based; conditions: in vivo; method in brief: as §4
Mus musculus [16] = assay: Induction of withdrawal symptoms in morphine-pelleted Swiss Webster mouse model assessed as dog shakes at 10 mg/kg, sc measured after 72 hrs […] for 20 mins; type: organism-based; conditions: in vivo; method in brief: as §4
Mus musculus [17] = assay: Induction of withdrawal symptoms in morphine-pelleted Swiss Webster mouse model assessed as escape jumps at 10 mg/kg, sc measured after 72 hrs […] for 20 mins; type: organism-based; conditions: in vivo; method in brief: as §4
Mus musculus [18] = assay: Induction of withdrawal symptoms in morphine-pelleted Swiss Webster mouse model assessed as escape jumps at 50 mg/kg, sc measured after 72 hrs […] for 20 mins; type: organism-based; conditions: in vivo; method in brief: as §4
Mus musculus [19] = assay: Induction of withdrawal symptoms in morphine-pelleted Swiss Webster mouse model assessed as paw tremors […] at 10 mg/kg, sc measured after 72 hrs […] for 20 mins; type: organism-based; conditions: in vivo; method in brief: as §4
Mus musculus [20] = assay: Induction of withdrawal symptoms in morphine-pelleted Swiss Webster mouse model assessed as paw tremors […] at 50 to 100 mg/kg, sc measured after 72 hrs […] for 20 mins; type: organism-based; conditions: in vivo; method in brief: as §4
Mus musculus [21] = assay: Induction of withdrawal symptoms in morphine-pelleted Swiss Webster mouse model assessed as dog shakes at 50 to 100 mg/kg, sc measured after 72 hrs […] for 20 mins; type: organism-based; conditions: in vivo; method in brief: as §4
Mus musculus [22] = assay: Induction of withdrawal symptoms in morphine-pelleted Swiss Webster mouse model assessed as paw tremors […] at 1 mg/kg, sc measured after 72 hrs […] for 20 mins; type: organism-based; conditions: in vivo; method in brief: as §4

O=C(N[C@@H]1CC[C@@]2(O)[C@H]3Cc4ccc(O)c5c4[C@@]2(CCN3CC2CC2)[C@H]1O5)c1ccncc1C(F)(F)F
Ratio Ki (Mus musculus [1]): 29.1
Ki [2]: 61.8 nM
inhibition (Mus musculus [3]): inactive
EC50 (Mu-type opioid receptor [4]): 1.38 nM
Ki [5]: 12.5 nM
Emax [6]: 31.9%
Ki (Mu-type opioid receptor [7]): 0.43 nM
Ratio Ki (Mus musculus [8]): 144

O=C(N[C@@H]1CC[C@@]2(O)[C@H]3Cc4ccc(O)c5c4[C@@]2(CCN3CC2CC2)[C@H]1O5)c1ccncc1[N+](=O)[O-]
Ki [2]: 95.6 nM
inhibition (Mus musculus [3]): inactive
Ki [5]: 4.46 nM
Emax [6]: 39.1%

CC(C)Cc1cnccc1C(=O)N[C@@H]1CC[C@@]2(O)[C@H]3Cc4ccc(O)c5c4[C@@]2(CCN3CC2CC2)[C@H]1O5
Ki [2]: 149 nM
inhibition (Mus musculus [3]): inactive
Ki [5]: 75.6 nM
Emax [6]: 27.3%

N#Cc1cnccc1C(=O)N[C@@H]1CC[C@@]2(O)[C@H]3Cc4ccc(O)c5c4[C@@]2(CCN3CC2CC2)[C@H]1O5
ED50 (Mus musculus [9]): 1.75 mg/kg
inhibition (Mus musculus [9]): Dose-dependent effect
Activity (Mus musculus [10]): inactive
Ki [2]: 46.3 nM
Activity (Mus musculus [11]): Toxic
inhibition in vivo at 10 mg/kg (Mus musculus [3]): 7.8%
Activity (Mus musculus [12]): Non-Toxic
Activity (Mus musculus [13]): Toxic
Activity (Mus musculus [14]): Non-Toxic
Ki [5]: 2.74 nM
Emax [6]: 26.1%
Activity (Mus musculus [15]): Toxic

O=C(O)c1cnccc1C(=O)N[C@@H]1CC[C@@]2(O)[C@H]3Cc4ccc(O)c5c4[C@@]2(CCN3CC2CC2)[C@H]1O5
Ratio Ki (Mus musculus [1]): 3.2
Ki [2]: 55.6 nM
inhibition (Mus musculus [3]): inactive
EC50 (Mu-type opioid receptor [4]): 1.83 nM
Ki [5]: 2.43 nM
Emax [6]: 29.3%
Ki (Mu-type opioid receptor [7]): 0.76 nM
Ratio Ki (Mus musculus [8]): 73.2

O=C(N[C@@H]1CC[C@@]2(O)[C@H]3Cc4ccc(O)c5c4[C@@]2(CCN3CC2CC2)[C@H]1O5)c1ccncc1-c1ccccc1
Ki [2]: 44.8 nM
inhibition (Mus musculus [3]): inactive
Ki [5]: 3.42 nM
Emax [6]: 44.4%

O=C(N[C@@H]1CC[C@@]2(O)[C@H]3Cc4ccc(O)c5c4[C@@]2(CCN3CC2CC2)[C@H]1O5)c1ccncc1F
ED50 (Mus musculus [9]): 2.82 mg/kg
Ki [2]: 157 nM
inhibition in vivo at 10 mg/kg (Mus musculus [3]): 6.2%
Activity (Mus musculus [16]): Non-Toxic
Activity (Mus musculus [17]): Non-Toxic
Activity (Mus musculus [18]): Non-Toxic
Activity (Mus musculus [19]): Non-Toxic
Activity (Mus musculus [20]): Toxic
Ki [5]: 4.8 nM
Activity (Mus musculus [21]): Non-Toxic

CCc1cnccc1C(=O)N[C@@H]1CC[C@@]2(O)[C@H]3Cc4ccc(O)c5c4[C@@]2(CCN3CC2CC2)[C@H]1O5
Ki [2]: 42.9 nM
inhibition (Mus musculus [3]): inactive
Ki [5]: 9.18 nM
Emax [6]: 41.6%

C=CCN1CC[C@]23c4c5ccc(O)c4O[C@H]2C(=O)CC[C@@]3(O)[C@H]1C5 [NALOXONE]
Activity (Mus musculus [12]): Toxic
Activity (Mus musculus [14]): Toxic
Activity (Mus musculus [22]): Toxic

O=C(N[C@@H]1CC[C@@]2(O)[C@H]3Cc4ccc(O)c5c4[C@@]2(CCN3CC2CC2)[C@H]1O5)c1ccncc1C1CCCC1
Ki [2]: 34 nM
inhibition (Mus musculus [3]): inactive
Ki [5]: 8.16 nM

O=C(N[C@@H]1CC[C@@]2(O)[C@H]3Cc4ccc(O)c5c4[C@@]2(CCN3CC2CC2)[C@H]1O5)c1ccncc1C1CCCCC1
Ki [2]: 11.2 nM
inhibition (Mus musculus [3]): inactive
Ki [5]: 3.32 nM
Emax [6]: 51.6%

O=C(N[C@@H]1CC[C@@]2(O)[C@H]3Cc4ccc(O)c5c4[C@@]2(CCN3CC2CC2)[C@H]1O5)c1ccncc1C1CCCCCC1
Ki [2]: 15 nM
inhibition (Mus musculus [3]): inactive
Ki [5]: 5.16 nM
Emax [6]: 48.3%

COC(=O)c1cnccc1C(=O)N[C@@H]1CC[C@@]2(O)[C@H]3Cc4ccc(O)c5c4[C@@]2(CCN3CC2CC2)[C@H]1O5
Ki [2]: 137 nM
inhibition (Mus musculus [3]): inactive
Ki [5]: 11.7 nM
Emax [6]: 29.2%
